Source: ChEMBL document CHEMBL1135670, “Discovery of 8-hydroxyadenines as a novel type of interferon inducer” (2002)

Assays:
Mus musculus [1] = assay: Minimum effective dose required for more than 100 IU/mL induction of IFN using mice after peroral administration.; format: functional; settings: po, read-out: MED
Procedure, shortened: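 Compound dosed orally to mice; IFN measured in plasma in IU/mL. Value is the minimum effective dose in mg/kg, the lowest dose giving more than 100 IU/mL IFN.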

Mus musculus [2] = species on record: Mus musculus; assay: Minimum effective concentration required for more than 1 IU/mL induction of IFN using mice spleen cells; format: functional; settings: read-out: MEC
Procedure, shortened: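 Mouse spleen cells incubated with compound; IFN released into medium measured in IU/mL. Value is the minimum effective concentration, the lowest concentration giving more than 1 IU/mL IFN.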

SMILES | minimal effective dose (Mus musculus [1]) [mg/kg] | minimal effective concentration (Mus musculus [2]) [µM]
CCCCCOc1nc(N)c2nc(O)n(Cc3ccccc3)c2n1 | 0.3 | 0.01
Nc1nc(N)c2nc(O)n(Cc3ccccc3)c2n1 | – | 10
Nc1nc(-c2ccccc2)nc2c1nc(O)n2Cc1ccccc1 | > 30 | 10
Nc1ncnc2[nH]c(O)nc12 | – | > 10
Cc1nc(N)c2nc(O)n(Cc3ccccc3)c2n1 | 3 | 1
CCNc1nc(N)c2nc(O)n(Cc3ccccc3)c2n1 | – | 1
CCCOc1nc(N)c2nc(O)n(Cc3ccccc3)c2n1 | 0.3 | 0.01
CCOc1nc(N)c2nc(O)n(Cc3ccccc3)c2n1 | 0.3 | 0.1
COc1cccc(Cn2c(O)nc3c(N)ncnc32)c1 | – | 10
COc1ccc(Cn2c(O)nc3c(N)ncnc32)cc1 | – | 10
COc1nc2c(N)ncnc2n1Cc1ccccc1 | – | > 10
Nc1ncnc2c1nc(O)n2Cc1ccc(F)cc1 | 30 | 10
Nc1nc(SCc2ccccc2)nc2c1nc(O)n2Cc1ccccc1 | > 1 | 0.1
CCCCOc1nc(N)c2[nH]c(=O)n(Cc3ccccc3)c2n1 | 0.1 | 0.001
CCCCc1nc(N)c2nc(O)n(Cc3ccccc3)c2n1 | 0.3 | 0.03
Nc1ncnc2c1nc(Br)n2Cc1ccccc1 | – | > 10
CCCc1nc(N)c2nc(O)n(Cc3ccccc3)c2n1 | 3 | 1
CCCCNc1nc(N)c2nc(O)n(Cc3ccccc3)c2n1 | 0.1 | 0.1
CCc1nc(N)c2nc(O)n(Cc3ccccc3)c2n1 | 3 | 1
Cc1nc2c(N)ncnc2n1Cc1ccccc1 | – | > 10
Nc1ncnc2c1nc(O)n2-c1ccccc1 | – | > 10
CCCCSc1nc(N)c2nc(O)n(Cc3ccccc3)c2n1 | 0.3 | 0.01
CCCCCSc1nc(N)c2nc(O)n(Cc3ccccc3)c2n1 | 1 | 10
Nc1ncnc2c1nc(Cl)n2Cc1ccccc1 | – | > 10

SMILES | minimal effective dose (Mus musculus [1]) [mg/kg] | minimal effective concentration (Mus musculus [2]) [µM]
CSc1nc(N)c2nc(O)n(Cc3ccccc3)c2n1 | 0.1 | 0.1
Nc1nc(S)nc2c1nc(O)n2Cc1ccccc1 | – | 10
CCCSc1nc(N)c2nc(O)n(Cc3ccccc3)c2n1 | 0.1 | 0.01
NNc1nc2c(N)ncnc2n1Cc1ccccc1 | – | > 10
CCSc1nc(N)c2nc(O)n(Cc3ccccc3)c2n1 | 0.1 | 0.1
Nc1ncnc2c1nc(I)n2Cc1ccccc1 | – | > 10
Nc1ncnc2c1nc(O)n2Cc1cccc2ccccc12 | – | 10
COc1ccccc1Cn1c(O)nc2c(N)ncnc21 | – | 10
COc1nc(N)c2nc(O)n(Cc3ccccc3)c2n1 | > 1 | 0.1
Nc1nc(O)nc2c1nc(O)n2Cc1ccccc1 | 1 | 0.1
CCCCCNc1nc(N)c2nc(O)n(Cc3ccccc3)c2n1 | 0.3 | 0.1
Cc1ccc(Cn2c(O)nc3c(N)ncnc32)cc1 | – | 10
CSc1nc2c(N)ncnc2n1Cc1ccccc1 | – | > 10
Nc1ncnc2c1nc(S)n2Cc1ccccc1 | > 30 | 10
Nc1ncnc2c1nc(O)n2C1CCCC1 | – | > 10
CCCNc1nc(N)c2nc(O)n(Cc3ccccc3)c2n1 | 1 | 0.1
Nc1ncnc2c1nc(O)n2Cc1ccc(Cl)cc1 | 30 | 10
CCCCn1c(O)nc2c(N)ncnc21 | – | > 10
CNc1nc(N)c2nc(O)n(Cc3ccccc3)c2n1 | – | 1
Nc1ncnc2c1nc(O)n2Cc1ccccc1 | 30 | 10
CCCC[S+]([O-])c1nc(N)c2nc(O)n(Cc3ccccc3)c2n1 (centres undefined) | 1 | 0.01
Nc1ncnc2c1nc(O)n2CCc1ccccc1 | – | > 10
Nc1ncnc2c1ncn2Cc1ccccc1 [9-BENZYL-9H-ADENINE] | – | > 10
CC(C)Cn1cnc2c(N)nc3ccccc3c21 [IMIQUIMOD] | 3 | 1
